Assay results reported in ChEMBL document CHEMBL1138564, “Microwave-induced synthesis and anti-microbial activities of 7,10,11,12-tetrahydrobenzo[c]acridin-8(9H)-one derivatives” (2009).
In brackets after ≈: the same amount, converted by molar mass. Activity calls are given as the source filed them. The rule behind the calls is not given here.

Legend:
Penicillium chrysogenum [1] = assay: Antimicrobial activity against Penicillium chrysogenum NCIM 707 at 1000 ug/disk after 72 hrs by disk diffusion method; assay type: functional; conditions: NCIM 707, 72 h, read-out: DIZ
Method in brief: (§1)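 Disc diffusion on Sabouraud's dextrose agar. 100 µl of fungal suspension at 10⁶ CFU/ml is spread on the plate. Discs carry test compounds at two loadings in DMSO; DMSO alone is the negative control. Clotrimazole disc is the positive reference. Plates are incubated at 27 °C for 72 h, and the zone of inhibition diameter is measured.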

Salmonella typhimurium [2] = assay: Antimicrobial activity against Salmonella Typhimurium NCIM 2501 at 1000 ug/disk after 24 hrs by disk diffusion method; assay type: functional, Salmonella enterica subsp. enterica serovar Typhimurium; conditions: for zone of inhibition at 1000 µg/disc: Salmonella enterica, NCIM 2501, 24 h, read-out: DIZ
Method in brief: (§2)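 Disc diffusion. 100 µl of bacterial suspension at 10⁸ CFU/ml was spread on Mueller–Hinton agar. Discs loaded with test compound dissolved in DMSO were placed on the lawn, with a DMSO-only disc as negative control. Plates were incubated at 37 °C for 24 h, and the inhibition zone diameter was measured.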

Rhodotorula mucilaginosa [3] = assay: Antimicrobial activity against Rhodotorula rubra NCIM 3174 at 1000 ug/disk after 72 hrs by disk diffusion method; assay type: functional; conditions: NCIM 3174, 72 h, read-out: DIZ
Method in brief: (§3)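 Fungal disc diffusion. 100 µl of suspension at 10⁶ CFU/ml was spread on Sabouraud's dextrose agar. Discs carrying test compound in DMSO were applied, with a DMSO-only disc as negative control. Plates were incubated at 27 °C for 72 h, and the zone of inhibition diameter was measured.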

Lipomyces lipofer = assay: Antimicrobial activity against Lipomyces lipofer NCIM 3252 at 1000 ug/disk after 72 hrs by disk diffusion method; assay type: functional; conditions: for zone of inhibition at 1000 µg/disc: NCIM 3252, 72 h, read-out: DIZ; method in brief: as §1
Bacillus subtilis [4] = assay: Antimicrobial activity against Bacillus subtilis NCIM 2063 at 500 ug/disk after 24 hrs by disk diffusion method; assay type: functional; conditions: for zone of inhibition at 500 µg/disc: NCIM 2063, 24 h, read-out: DIZ
Method in brief: (§4)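 Disc diffusion on Mueller–Hinton agar. 100 µl of bacterial suspension at 10⁸ CFU/ml is spread on the plate. Discs carry test compounds at two loadings, dissolved in DMSO; DMSO alone serves as negative control. Ofloxacin disc is the positive reference. Plates are incubated at 37 °C for 24 h, and the inhibition zone diameter is measured.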

Salmonella typhimurium [5] = assay: Antimicrobial activity against Salmonella Typhimurium NCIM 2501 at 500 ug/disk after 24 hrs by disk diffusion method; assay type: functional, Salmonella enterica subsp. enterica serovar Typhimurium; conditions: for zone of inhibition at 500 µg/disc: Salmonella enterica, NCIM 2501, 24 h, read-out: DIZ; method in brief: as §2
[6] = test system: Rhodococcus corynebacterioides; assay: Antimicrobial activity against Corynebacterium rubrum NCIM 2252 at 1000 ug/disk after 24 hrs by disk diffusion method; assay type: functional; conditions: Rhodococcoides corynebacterioides; for zone of inhibition at 1000 µg/disc: NCIM 2252, 24 h, read-out: DIZ; method in brief: as §4
Escherichia coli [7] = assay: Antimicrobial activity against Escherichia coli NCIM 2065 at 500 ug/disk after 24 hrs by disk diffusion method; assay type: functional; conditions: NCIM 2065, 24 h, read-out: DIZ; method in brief: as §4
Rhodotorula mucilaginosa [8] = assay: Antimicrobial activity against Rhodotorula rubra NCIM 3174 after 72 hrs by serial dilution method; assay type: functional; conditions: NCIM 3174, 72 h
Method in brief: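 MIC by broth dilution in Sabouraud's dextrose broth, run only on fungi found sensitive in the disc assay. Twofold serial dilutions were made in 1 ml broth per tube, covering 3.9 to 1000. Inoculated tubes were incubated at 27 °C for 72 h.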

Aspergillus parasiticus [9] = assay: Antimicrobial activity against Aspergillus parasiticus NCIM 904 at 1000 ug/disk after 72 hrs by disk diffusion method; assay type: functional; conditions: NCIM 904, 72 h, read-out: DIZ; method in brief: as §1
Staphylococcus [10] = assay: Antimicrobial activity against Staphylococcus albus NCIM 2178 at 1000 ug/disk after 24 hrs by disk diffusion method; assay type: functional; method in brief: as §2
Penicillium chrysogenum [11] = assay: Antimicrobial activity against Penicillium chrysogenum NCIM 707 at 500 ug/disk after 72 hrs by disk diffusion method; assay type: functional; conditions: for zone of inhibition at 500 µg/disc: NCIM 707, 72 h, read-out: DIZ; method in brief: as §1
Escherichia coli [12] = assay: Antimicrobial activity against Escherichia coli NCIM 2065 at 1000 ug/disk after 24 hrs by disk diffusion method; assay type: functional; conditions: NCIM 2065, 24 h, read-out: DIZ; method in brief: as §4
Trichoderma viride = assay: Antimicrobial activity against Trichoderma viride NCIM 1195 at 1000 ug/disk after 72 hrs by disk diffusion method; assay type: functional; conditions: NCIM 1195, 72 h, read-out: DIZ; method in brief: as §3
Aliivibrio fischeri [13] = assay: Antimicrobial activity against Vibrio fischeri NCIM 2154 after 24 hrs by serial dilution method; assay type: functional; conditions: NCIM 2154, 24 h
Bacillus cereus = assay: Antimicrobial activity against Bacillus cereus NCIM 2155 at 1000 ug/disk after 24 hrs by disk diffusion method; assay type: functional; conditions: NCIM 2155, 24 h, read-out: DIZ; method in brief: as §4
Bacillus subtilis [14] = assay: Antimicrobial activity against Bacillus subtilis NCIM 2063 at 1000 ug/disk after 24 hrs by disk diffusion method; assay type: functional; conditions: NCIM 2063, 24 h, read-out: DIZ; method in brief: as §4
Proteus vulgaris = assay: Antimicrobial activity against Proteus vulgaris NCIM 2027 at 500 ug/disk after 24 hrs by disk diffusion method; assay type: functional; method in brief: as §4
Aliivibrio fischeri [15] = assay: Antimicrobial activity against Vibrio fischeri NCIM 2154 at 1000 ug/disk after 24 hrs by disk diffusion method; assay type: functional; conditions: for zone of inhibition at 1000 µg/disc: NCIM 2154, 24 h, read-out: DIZ; method in brief: as §2
Rhodotorula mucilaginosa [16] = assay: Antimicrobial activity against Rhodotorula rubra NCIM 3174 at 500 ug/disk after 72 hrs by disk diffusion method; assay type: functional; conditions: NCIM 3174, 72 h, read-out: DIZ; method in brief: as §3
Klebsiella aerogenes [17] = assay: Antimicrobial activity against Klebsiella aerogenes NCIM 2239 at 1000 ug/disk after 24 hrs by disk diffusion method; assay type: functional; conditions: for zone of inhibition at 1000 µg/disc: NCIM 2239, 24 h, read-out: DIZ; method in brief: as §4
Aspergillus fumigatus = assay: Antimicrobial activity against Aspergillus fumigatus NCIM 902 at 1000 ug/disk after 72 hrs by disk diffusion method; assay type: functional; conditions: NCIM 902, 72 h, read-out: DIZ; method in brief: as §1
Staphylococcus [18] = assay: Antimicrobial activity against Staphylococcus albus NCIM 2178 at 500 ug/disk after 24 hrs by disk diffusion method; assay type: functional; method in brief: as §2
Pseudomonas aeruginosa = assay: Antimicrobial activity against Pseudomonas aeruginosa NCIM 2200 at 1000 ug/disk after 24 hrs by disk diffusion method; assay type: functional; method in brief: as §4
Klebsiella aerogenes [19] = assay: Antimicrobial activity against Klebsiella aerogenes NCIM 2239 at 500 ug/disk after 24 hrs by disk diffusion method; assay type: functional; method in brief: as §4
Escherichia coli [20] = assay: Antimicrobial activity against Escherichia coli NCIM 2065 after 24 hrs by serial dilution method; assay type: functional; conditions: NCIM 2065, 24 h
Method in brief: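 Broth dilution MIC in nutrient broth, run only for organisms found sensitive in disc diffusion. Compounds are two-fold serially diluted in 1 ml sterile broth per tube, spanning 3.9 to 1000. Inoculated tubes are incubated at 37 °C for 24 h.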

Aspergillus flavus [21] = assay: Antimicrobial activity against Aspergillus flavus NCIM 902 after 72 hrs by serial dilution method; assay type: functional; conditions: NCIM 535, 72 h, in the assay text read “NCIM 535” for “NCIM 902”
Method in brief: (§5)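 MIC by broth dilution in Sabouraud's dextrose broth, only for fungi sensitive in disc diffusion. Two-fold serial dilutions of compounds are made in 1 ml broth per tube, range 3.9 to 1000. Inoculated tubes are incubated at 27 °C for 72 h.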

Aspergillus flavus [22] = assay: Antimicrobial activity against Aspergillus flavus NCIM 902 at 1000 ug/disk after 72 hrs by disk diffusion method; assay type: functional; conditions: NCIM 902, 72 h, read-out: DIZ; method in brief: as §1
[23] = test system: Rhodococcus corynebacterioides; assay: Antimicrobial activity against Corynebacterium rubrum NCIM 2252 at 500 ug/disk after 24 hrs by disk diffusion method; assay type: functional; conditions: Rhodococcoides corynebacterioides; for zone of inhibition at 500 µg/disc: NCIM 2252, 24 h, read-out: DIZ; method in brief: as §4
Aspergillus parasiticus [24] = assay: Antimicrobial activity against Aspergillus parasiticus NCIM 904 after 72 hrs by serial dilution method; assay type: functional; conditions: NCIM 904, 72 h; method in brief: as §5
Aspergillus flavus [25] = assay: Antimicrobial activity against Aspergillus flavus NCIM 902 at 500 ug/disk after 72 hrs by disk diffusion method; assay type: functional; conditions: NCIM 902, 72 h, read-out: DIZ; method in brief: as §1
[26] = Salmonella enterica subsp. enterica serovar Typhimurium

Row | Compound | zone of inhibition at 1000 µg/disc (Penicillium chrysogenum [1]) [mm] | zone of inhibition at 1000 µg/disc (Salmonella typhimurium [2]) [mm] | zone of inhibition at 1000 µg/disc (Rhodotorula mucilaginosa [3]) [mm] | zone of inhibition at 1000 µg/disc (Lipomyces lipofer) [mm] | zone of inhibition at 500 µg/disc (Bacillus subtilis [4]) [mm] | zone of inhibition at 500 µg/disc (Escherichia coli [7]) [mm] | MIC (Rhodotorula mucilaginosa [8]) [µg/mL] | zone of inhibition at 1000 µg/disc (Aspergillus parasiticus [9]) [mm] | zone of inhibition at 1000 µg/disc (Escherichia coli [12]) [mm] | zone of inhibition at 1000 µg/disc (Trichoderma viride) [mm] | zone of inhibition at 1000 µg/disc (Bacillus cereus) [mm] | zone of inhibition at 1000 µg/disc (Bacillus subtilis [14]) [mm] | zone of inhibition at 500 µg/disc (Rhodotorula mucilaginosa [16]) [mm] | zone of inhibition at 1000 µg/disc (Aspergillus fumigatus) [mm] | diameter of the inhibition zone (DIZ) (Klebsiella aerogenes [19]) | MIC (Escherichia coli [20]) [µg/mL] | MIC (Aspergillus flavus [21]) [µg/mL] | zone of inhibition at 1000 µg/disc (Aspergillus flavus [22]) [mm] | MIC (Aspergillus parasiticus [24]) [µg/mL] | zone of inhibition at 500 µg/disc (Aspergillus flavus [25]) [mm] | also measured
1 | O=C1CCCC2=C1C(c1ccc(Cl)cc1)c1ccc3ccccc3c1N2 (configuration not stated) | 8 | 11 | 16 | 9 | 8 | 7 | 3.9 (≈ 10.8 µM) | 12 | 8 | 8 | 13 | 12 | 12 | 10 | inactive | 62.5 (≈ 174 µM) | 62.5 (≈ 174 µM) | 10 | 31.2 (≈ 86.7 µM) | 7 | zone of inhibition at 500 µg/disc (Salmonella typhimurium [5]): 9 mm; zone of inhibition at 1000 µg/disc [6]: 8 mm; zone of inhibition at 1000 µg/disc (Staphylococcus [10]; NCIM 2178, 24 h, read-out: DIZ): 10 mm; zone of inhibition at 500 µg/disc (Penicillium chrysogenum [11]): 7 mm; MIC (Aliivibrio fischeri [13]): 62.5 µg/mL (≈ 174 µM); zone of inhibition at 500 µg/disc (Proteus vulgaris; NCIM 2027, 24 h, read-out: DIZ): 7 mm; zone of inhibition at 1000 µg/disc (Aliivibrio fischeri [15]): 9 mm; zone of inhibition at 1000 µg/disc (Klebsiella aerogenes [17]): 9 mm; zone of inhibition at 500 µg/disc (Staphylococcus [18]; NCIM 2178, 24 h, read-out: DIZ): 8 mm; zone of inhibition at 1000 µg/disc (Pseudomonas aeruginosa; NCIM 2200, 24 h, read-out: DIZ): 10 mm; zone of inhibition at 500 µg/disc [23]: 7 mm
2 | CC1(C)CC(=O)C2=C(C1)Nc1c(ccc3ccccc13)C2c1cccc(Cl)c1 (configuration not stated) | 10 | 10 | 9 | 8 | – | 7 | 62.5 (≈ 161 µM) | 12 | 8 | 13 | 10 | 9 | 7 | 9 | inactive | 125 (≈ 322 µM) | 62.5 (≈ 161 µM) | 10 | 31.2 (≈ 80.4 µM) | 9 | diameter of the inhibition zone (DIZ) (Bacillus subtilis [4]): inactive; zone of inhibition at 500 µg/disc (Salmonella typhimurium [5]): 8 mm; zone of inhibition at 1000 µg/disc [6]: 8 mm; diameter of the inhibition zone (DIZ) (Staphylococcus [10]): inactive; zone of inhibition at 500 µg/disc (Penicillium chrysogenum [11]): 7 mm; MIC (Aliivibrio fischeri [13]): 125 µg/mL (≈ 322 µM); diameter of the inhibition zone (DIZ) (Proteus vulgaris): inactive; zone of inhibition at 1000 µg/disc (Aliivibrio fischeri [15]): 9 mm; zone of inhibition at 1000 µg/disc (Klebsiella aerogenes [17]): 9 mm; diameter of the inhibition zone (DIZ) (Staphylococcus [18]): inactive; diameter of the inhibition zone (DIZ) (Pseudomonas aeruginosa): inactive; zone of inhibition at 500 µg/disc [23]: 7 mm
3 | O=C1CCCC2=C1C(c1ccccc1O)c1ccc3ccccc3c1N2 (configuration not stated) | 9 | – | 13 | – | 8 | 8 | 15.6 (≈ 45.7 µM) | 10 | 9 | 10 | 8 | 10 | 11 | 12 | inactive | 125 (≈ 366 µM) | 31.2 (≈ 91.4 µM) | 11 | 62.5 (≈ 183 µM) | 8 | diameter of the inhibition zone (DIZ) (Salmonella typhimurium [2]; [26]): inactive; diameter of the inhibition zone (DIZ) (Lipomyces lipofer): inactive; diameter of the inhibition zone (DIZ) (Salmonella typhimurium [5]; [26]): inactive; diameter of the inhibition zone (DIZ) [6]: inactive; diameter of the inhibition zone (DIZ) (Staphylococcus [10]): inactive; diameter of the inhibition zone (DIZ) (Penicillium chrysogenum [11]): inactive; diameter of the inhibition zone (DIZ) (Proteus vulgaris): inactive; diameter of the inhibition zone (DIZ) (Aliivibrio fischeri [15]): inactive; diameter of the inhibition zone (DIZ) (Klebsiella aerogenes [17]): inactive; diameter of the inhibition zone (DIZ) (Staphylococcus [18]): inactive; diameter of the inhibition zone (DIZ) (Pseudomonas aeruginosa): inactive; diameter of the inhibition zone (DIZ) [23]: inactive
